According to ChEMBL document CHEMBL4373737, “New thiazole-2(3H)-thiones containing 4-(3,4,5-trimethoxyphenyl) moiety as anticancer agents” (Eur J Med Chem, 2020):
Activity calls are given as the source filed them. The calls are words filed in the database; no cut-off is given here.

Columns and labels:
SK-OV-3 [1] = experiment: Cytotoxicity against human SKOV3 cells assessed as reduction in cell viability after 48 hrs by MTT assay; format: functional, cell-based; settings: SK-OV-3, 48 h
In short: (§1)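 MTT viability assay. Stocks in DMSO were diluted into culture medium to final 1, 5, 10, 50 and 100 µg/mL, with DMSO below 1%. A549, MCF-7, SKOV3 and normal mouse fibroblast L929 were used, with etoposide as reference. Values are means of three experiments. L929 was also tested up to 200 µg/mL alongside cisplatin 50 µg/mL.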

MCF7 [2] = experiment: Cytotoxicity against human MCF7 cells assessed as reduction in cell viability after 48 hrs by MTT assay; format: functional, cell-based; settings: MCF7, 48 h; in short: as §1
A549 [3] = experiment: Cytotoxicity against human A549 cells assessed as reduction in cell viability after 48 hrs by MTT assay; format: functional, cell-based; settings: A549, 48 h; in short: as §1
MCF7 [4] = experiment: Cytotoxicity against human MCF7 cells assessed as reduction in cell growth; format: functional, cell-based
B16 = experiment: Cytotoxicity against mouse B16 cells assessed as reduction in cell growth; format: functional, cell-based
HCT-116 = experiment: Cytotoxicity against human HCT116 cells assessed as reduction in cell growth; format: functional, cell-based
PC-3 = experiment: Cytotoxicity against human PC3 cells assessed as reduction in cell growth; format: functional, cell-based
A549 [5] = experiment: Cytotoxicity against human A549 cells assessed as reduction in cell growth; format: functional, cell-based
L929 [6] = experiment: Genotoxicity in mouse L929 cells assessed as induction of DNA damage at 0.5 ug/ml incubated for 1 hr by alkaline comet assay; format: toxicity, cell-based; settings: l929, 1 h
In short: (§2)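 Alkaline comet assay in L929 seeded at 250000 cells/well and exposed for 1 h to 10 µg/mL; etoposide 0.5 µg/mL served as positive control and untreated cells as negative. Cells were embedded in low-melt agarose and lysed 1 h at 4 °C (2.5 M NaCl, 100 mM EDTA, 10 mM Tris, pH 10, 10% DMSO, 1% Triton X-100). DNA unwound 40 min at pH>13, electrophoresed 25 V/300 mA 20 min, neutralized, stained with ethidium bromide. Tail length, % tail DNA and tail moment scored; mean ± SEM.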

Ovis aries [7] = species on record: Ovis aries; experiment: (§3) Inhibition of sheep brain tubulin polymerization incubated for 15 mins in presence of GTP by turbidimetric method
In short: (§4)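 Tubulin purified from sheep brain by three polymerization/depolymerization cycles. It was preincubated 15 min on ice with 0.5, 2, 10 or 20 µg/mL, then polymerization started with 1 mM GTP at 37 °C and followed by turbidity at 350 nm. IC50 was taken from area under the curve, with untreated control set as 100% polymerization. Colchicine served as reference.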

[8] = as §3; parameters: species or system Ovis aries; in short: as §4
MCF7 [9] = experiment: Cell cycle arrest in human MCF7 cells assessed as accumulation at G2/M phase at 12 ug/ml after 48 hrs by RNase A/propidium iodide staining based FACScalibur flow cytometry (reference value: 16.69 %); format: functional
In short: (§5)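 MCF-7 seeded at 25×10^4 cells/well, treated 24 h later with 12 µg/mL for 48 h; untreated control. Cells washed in cold PBS, fixed in 70% ethanol ≥3 h, RNase A 1 h at room temperature, then propidium iodide. Phase distribution (sub-G1, G1, S, G2/M) read by flow cytometry.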

MCF7 [10] = experiment: Cell cycle arrest in human MCF7 cells assessed as accumulation at G1 phase at 12 ug/ml after 48 hrs by RNase A/propidium iodide staining based FACScalibur flow cytometry (reference value: 44.45 %); format: functional; in short: as §5
[11] = Hemolytic activity in human erythrocytes at 10 ug/ml after 1 hr relative to control; format: ADME, cell-based, Erythrocyte; settings: read-out: Activity
In short: (§6)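 Human erythrocytes; DMSO stock added 1:20 to diluted cells to give final 1, 5 and 10 µg/mL. DMSO served as negative control and Triton X-100 (2% v/v) as positive (100%) control. Percent hemolysis measured in three repeats, mean ± SD.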

L929 [12] = experiment: Cytotoxicity against mouse L929 cells assessed as […] cell viability after 48 hrs by MTT assay; format: cell-based; settings: L929, 48 h; in short: as §1
MCF7 [13] = experiment: Cell cycle arrest in human MCF7 cells assessed as accumulation at S phase at 12 ug/ml after 48 hrs by RNase A/propidium iodide staining based FACScalibur flow cytometry (reference value: 38.2 %); format: functional; in short: as §5
SK-OV-3 [14] = experiment: Induction of apoptosis in human SKOV3 cells assessed as early apoptotic cells at 4 ug/ml after 48 hrs by AnnexinV-FITC/propidium iodide staining based FACScan flow cytometry analysis relative to control; format: functional
In short: (§7)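 SKOV3 seeded at 1×10^6 cells/well for 24 h, then given fresh medium containing 2 or 4 µg/mL for 48 h. Cells harvested by trypsinization, PBS-washed, stained with Annexin-V-FITC 15 min at room temperature, then PI 10 min. Flow cytometry with 488 nm excitation; quadrants were necrotic, late apoptotic, viable and early apoptotic.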

SK-OV-3 [15] = experiment: Induction of apoptosis in human SKOV3 cells assessed as early apoptotic cells at 2 ug/ml after 48 hrs by AnnexinV-FITC/propidium iodide staining based FACScan flow cytometry analysis relative to control; format: functional; in short: as §7
SK-OV-3 [16] = experiment: Induction of apoptosis in human SKOV3 cells assessed as viable cells at 2 ug/ml after 48 hrs by AnnexinV-FITC/propidium iodide staining based FACScan flow cytometry analysis relative to control; format: functional; settings: SK-OV-3, 48 h, read-out: Activity; in short: as §7
SK-OV-3 [17] = experiment: Induction of apoptosis in human SKOV3 cells assessed as necrotic cells at 4 ug/ml after 48 hrs by AnnexinV-FITC/propidium iodide staining based FACScan flow cytometry analysis relative to control; format: functional; in short: as §7
MCF7 [18] = experiment: Cell cycle arrest in human MCF7 cells assessed as accumulation at sub-G1 phase at 12 ug/ml after 48 hrs by RNase A/propidium iodide staining based FACScalibur flow cytometry (reference value: 0.66 %); format: functional; in short: as §5
SK-OV-3 [19] = experiment: Induction of apoptosis in human SKOV3 cells assessed as necrotic cells at 2 ug/ml after 48 hrs by AnnexinV-FITC/propidium iodide staining based FACScan flow cytometry analysis relative to control; format: functional; in short: as §7
L929 [20] = experiment: Genotoxicity in mouse L929 cells assessed as induction of DNA damage at 10 ug/ml incubated for 1 hr by alkaline comet assay; format: toxicity, cell-based; settings: l929, 1 h; in short: as §2
SK-OV-3 [21] = experiment: Induction of apoptosis in human SKOV3 cells assessed as late apoptotic cells at 4 ug/ml after 48 hrs by AnnexinV-FITC/propidium iodide staining based FACScan flow cytometry analysis relative to control; format: functional; in short: as §7
Erythrocyte = experiment: Hemolytic activity in human erythrocytes at 1 to 5 ug/ml after 1 hr; format: ADME, cell-based; in short: as §6
SK-OV-3 [22] = experiment: Induction of apoptosis in human SKOV3 cells assessed as late apoptotic cells at 2 ug/ml after 48 hrs by AnnexinV-FITC/propidium iodide staining based FACScan flow cytometry analysis relative to control; format: functional; in short: as §7
SK-OV-3 [23] = experiment: Induction of apoptosis in human SKOV3 cells assessed as viable cells at 4 ug/ml after 48 hrs by AnnexinV-FITC/propidium iodide staining based FACScan flow cytometry analysis relative to control; format: functional; settings: SK-OV-3, 48 h, read-out: Activity; in short: as §7
Ovis aries [24] = species on record: Ovis aries; experiment: Inhibition of colchicine binding to sheep brain tubulin assessed as decrease in fluorescence of colchicine-tubulin complex at 1 to 5 uM by fluorescence based assay
In short: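 Purified tubulin (0.25 µM) incubated 1 h at 37 °C with colchicine 0.1, 0.25, 0.5 or 1 µM, then test compound at final 1 or 5 µM. Fluorescence read at ex 360/em 430 nm, corrected for compound background, expressed as F/F0; n=3.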

COc1cc(-c2csc(=S)n2-c2ccc(Cl)c(Cl)c2)cc(OC)c1OC
IC50 (SK-OV-3 [1]): 17.9 µM | IC50 (MCF7 [2]): 9.6 µM | IC50 (A549 [3]): 12.1 µM

COc1cc(-c2csc(=S)n2Cc2ccc(O)cc2)cc(OC)c1OC
IC50 (SK-OV-3 [1]): 18.7 µM | IC50 (MCF7 [2]): 22 µM | IC50 (A549 [3]): 15.6 µM

COc1cc(-c2csc(=S)n2-c2ccc(Cl)cc2)cc(OC)c1OC
IC50 (SK-OV-3 [1]): 17.7 µM | IC50 (MCF7 [2]): 16.9 µM | IC50 (A549 [3]): 15.4 µM

COc1ccc(-c2coc(=O)n2-c2cc(OC)c(OC)c(OC)c2)cc1N
IC50 (MCF7 [4]): 0.0011 to 0.0043 µM | IC50 (B16): 0.0011 to 0.0043 µM | IC50 (HCT-116): 0.0011 to 0.0043 µM | IC50 (PC-3): 0.0011 to 0.0043 µM | IC50 (A549 [5]): 0.0011 to 0.0043 µM

COc1cc(C2(O)CSC(=S)N2Cc2ccc(F)cc2)cc(OC)c1OC (stereo not given)
IC50 (SK-OV-3 [1]): 12.4 µM | IC50 (MCF7 [2]): 12 µM | IC50 (A549 [3]): 21.4 µM

COc1cc(C2(O)CSC(=S)N2Cc2ccc(Cl)cc2)cc(OC)c1OC (stereo not given)
IC50 (SK-OV-3 [1]): 18.1 µM | IC50 (MCF7 [2]): 18.8 µM | IC50 (A549 [3]): 11.6 µM

COc1cc(-n2c(-c3ccc(Cl)cc3)csc2=S)cc(OC)c1OC
IC50 (MCF7 [2]): > 100 µg/mL

COc1cc([C@@H]2c3cc4c(cc3[C@@H](O[C@@H]3O[C@@H]5CO[C@@H](C)O[C@H]5[C@H](O)[C@H]3O)[C@H]3COC(=O)[C@H]23)OCO4)cc(OC)c1O [ETOPOSIDE]
IC50 (SK-OV-3 [1]): 9.2 µM | IC50 (MCF7 [2]): 5.7 µM | IC50 (A549 [3]): 6 µM | Activity (L929 [6]): Toxic

COc1cc(-c2csc(=S)n2Cc2ccc(F)cc2)cc(OC)c1OC
IC50 (SK-OV-3 [1]): 18.6 µM | IC50 (MCF7 [2]): 10 µM | IC50 (A549 [3]): 15.8 µM

COc1cc(C2(O)CSC(=S)N2C)cc(OC)c1OC (stereo not given)
IC50 (SK-OV-3 [1]): 13.4 µM | IC50 (MCF7 [2]): 26.1 µM | IC50 (A549 [3]): 10.2 µM

COc1cc(-c2csc(=S)n2Cc2ccc(Cl)cc2)cc(OC)c1OC
inhibition (Ovis aries [7]): Dose-dependent effect | IC50 [8]: 9.97 µg/mL | Activity (MCF7 [9]): 5.72% | IC50 (SK-OV-3 [1]): 18.1 µM | Activity (MCF7 [10]): 54.57% | hemolysis at 1 h, 10 ug/ml [11]: < 25% | IC50 (L929 [12]): > 200 µg/mL | IC50 (MCF7 [2]): 5.9 µM | Activity (MCF7 [13]): 22.43% | Activity (SK-OV-3 [14]): 6.2% | Activity (SK-OV-3 [15]): 6.2% | viability at 2 µg/mL (SK-OV-3 [16]): 64.1% | Activity (SK-OV-3 [17]): 19.9% | Activity (MCF7 [18]): 17.28% | Activity (SK-OV-3 [19]): 16.12% | Activity (L929 [20]): Toxic | IC50 (A549 [3]): 6.7 µM | Activity (SK-OV-3 [21]): 15.49% | Activity (Erythrocyte): Non-Toxic | Activity (SK-OV-3 [22]): 13.55% | viability at 4 µg/mL (SK-OV-3 [23]): 64.1%

COc1cc(-c2csc(=S)n2Cc2ccccc2Cl)cc(OC)c1OC
inhibition (Ovis aries [7]): Dose-dependent effect | IC50 [8]: 5.14 µg/mL | Activity (MCF7 [9]): 0.07% | IC50 (SK-OV-3 [1]): 13.5 µM | Activity (MCF7 [10]): 78.02% | inhibition (Ovis aries [24]): Active | hemolysis at 1 h, 10 ug/ml [11]: < 25% | IC50 (L929 [12]): > 200 µg/mL | IC50 (MCF7 [2]): 2.8 µM | Activity (MCF7 [13]): 7.17% | Activity (SK-OV-3 [14]): 7.6% | Activity (SK-OV-3 [15]): 3.06% | viability at 2 µg/mL (SK-OV-3 [16]): 68.9% | Activity (SK-OV-3 [17]): 13.72% | Activity (MCF7 [18]): 14.74% | Activity (SK-OV-3 [19]): 12.57% | Activity (L929 [20]): Non-Toxic | IC50 (A549 [3]): 13.8 µM | Activity (SK-OV-3 [21]): 19.81% | Activity (SK-OV-3 [22]): 15.49% | viability at 4 µg/mL (SK-OV-3 [23]): 58.9%

COc1cc(-c2csc(=S)n2C)cc(OC)c1OC
IC50 (SK-OV-3 [1]): 23.4 µM | IC50 (MCF7 [2]): 27.7 µM | IC50 (A549 [3]): 17.5 µM

COc1cc(C2(O)CSC(=S)N2Cc2ccccc2Cl)cc(OC)c1OC (stereo not given)
IC50 (SK-OV-3 [1]): 12.1 µM | IC50 (MCF7 [2]): 12.3 µM | IC50 (A549 [3]): 14.6 µM

COc1cc(C2(O)CSC(=S)N2Cc2ccccc2)cc(OC)c1OC (stereo not given)
IC50 (SK-OV-3 [1]): 13.8 µM | IC50 (MCF7 [2]): 13.4 µM | IC50 (A549 [3]): 12.8 µM

COc1cc(-c2csc(=S)n2Cc2ccccc2)cc(OC)c1OC
IC50 (SK-OV-3 [1]): 17.5 µM | IC50 (MCF7 [2]): 13.9 µM | IC50 (A549 [3]): 12.1 µM
